Results on five compounds are retold here after PMC8416298 (European Journal of Medicinal Chemistry, 2021).

Read-outs that look alike come from different tables or passages of the source.

One data set concerns HCoV-229E. The experiment in a line: microbe, parasite or virus in culture. Conditions: Human coronavirus 229E, MRC5, read-out: EC50 (CI). Format: cell-based.
In the next data set the test system is MRC-5 cells. In words: MTT cell viability assay in MRC-5 cells. Format: cell-based, human. Conditions: in words. The method, boiled down: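 Human fibroblast MRC-5 cells exposed to test compound for 72 h; viability read by MTT (3-(4,5-dimethylthiazol-2-yl)-2,5-diphenyl tetrazolium bromide) assay. CC50 taken as the compound concentration that inhibits cell viability by 50%.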

Data set [1] has as its system human prostaglandin E synthase type 2 (PGES-2). The following applies: cited from earlier work.
Data set [2] concerns SARS-CoV-2. The following applies: 4-day cytopathic effect protection assay, Vero E6 cells; cited from earlier work. (Cytopathic effects are the visible damage that an infection or toxin causes in cultured cells.)
In data set [3] the test system is SARS-CoV-2. The following applies: virus yield reduction assay, 48 h, infected Vero E6 cells; cited from earlier work.
Another data set concerns CCoV. Conditions: dog, po, 1 mg/kg; cited from earlier work.
A further data set deals with SARS-CoV-2/NL/2020. In words: Plaque reduction assay. Format: cell-based. The following applies: for dose-dependent inhibitory activity: any of the tested SARS-CoV-2 strains, up to 50 μM. For orientation: In a plaque reduction assay, fewer plaques than in the control indicate reduced infectivity or spread.

What is called EC50 is the concentration needed to bring the measured effect to its halfway point.

In the case of `COc1ccc2c(c1)c(CC(=O)NCCN1CCN(C(=O)CCC(=O)N[C@H](C(=O)N3C[C@H](O)C[C@H]3C(=O)N[C@@H](C)c3ccc(-c4scnc4C)cc3)C(C)(C)C)CC1)c(C)n2C(=O)c1ccc(Cl)cc1` [Compound 5, (2S,4R)-1-((S)-2-(4-(4-(2-(2-(1-(4-chlorobenzoyl)-5-methoxy-2-methyl-1H-indol-3-yl)acetamido)ethyl)piperazin-1-yl)-4-oxobutanamido)-3,3-dimethylbutanoyl)-4-hydroxy-N-((S)-1-(4-(4-methylthiazol-5-yl)phenyl)ethyl)pyrrolidine-2-carboxamide], the EC50 in the data set with HCoV-229E was found to be 3.4 µM. The cytotoxicity result in the data set with MRC-5 cells was “did not show significant cytotoxicity”.
Consider `COc1ccc2c(c1)c(CC(=O)O)c(C)n2C(=O)c1ccc(Cl)cc1` [INM, Indomethacin], for which the PGES-2 inhibition entry in data set [1] was “low nanomolar range”. Moreover, the concentration for a half-maximal effect (EC50) was over 400 µM in the data set on SARS-CoV-2 [2] and 100 µM in the data set on SARS-CoV-2 [3]. Further, the “in vivo antiviral efficacy” value in the data set with CCoV was “in vivo antiviral efficacy”.
Turning to `COc1ccc2c(c1)c(CC(=O)NCCOCCOCC(=O)N[C@H](C(=O)N1C[C@H](O)C[C@H]1C(=O)N[C@@H](C)c1ccc(-c3scnc3C)cc1)C(C)(C)C)c(C)n2C(=O)c1ccc(Cl)cc1` [Compound 4, (2S,4R)-1-((S)-2-(tert-butyl)-14-(1-(4-chlorobenzoyl)-5-methoxy-2-methyl-1H-indol-3-yl)-4,13-dioxo-6,9-dioxa-3,12-diazatetradecanoyl)-4-hydroxy-N-((S)-1-(4-(4-methylthiazol-5-yl)phenyl)ethyl)pyrrolidine-2-carboxamide], the dose-dependent inhibitory activity result in the data set on SARS-CoV-2/NL/2020 was “did not show dose-dependent inhibitory activity”. The “activity in PRA” value in the data set on SARS-CoV-2/NL/2020 (in words) was “not active”.
In the case of `COc1ccc2c(c1)c(CC(=O)NCCCCC(=O)N[C@H](C(=O)N1C[C@H](O)C[C@H]1C(=O)N[C@@H](C)c1ccc(-c3scnc3C)cc1)C(C)(C)C)c(C)n2C(=O)c1ccc(Cl)cc1` [Compound 2, (2S,4R)-1-((S)-2-(5-(2-(1-(4-chlorobenzoyl)-5-methoxy-2-methyl-1H-indol-3-yl)acetamido)pentanamido)-3,3-dimethylbutanoyl)-4-hydroxy-N-((S)-1-(4-(4-methylthiazol-5-yl)phenyl)ethyl)pyrrolidine-2-carboxamide], in the data set with SARS-CoV-2/NL/2020, the dose-dependent inhibitory activity result is recorded as “did not show dose-dependent inhibitory activity”.
With `COc1ccc2c(c1)c(CC(=O)NCCCCCCC(=O)N[C@H](C(=O)N1C[C@H](O)C[C@H]1C(=O)N[C@@H](C)c1ccc(-c3scnc3C)cc1)C(C)(C)C)c(C)n2C(=O)c1ccc(Cl)cc1` [Compound 3, (2S,4R)-1-((S)-2-(7-(2-(1-(4-chlorobenzoyl)-5-methoxy-2-methyl-1H-indol-3-yl)acetamido)heptanamido)-3,3-dimethylbutanoyl)-4-hydroxy-N-((S)-1-(4-(4-methylthiazol-5-yl)phenyl)ethyl)pyrrolidine-2-carboxamide], the cytotoxicity result with MRC-5 cells is “did not show significant cytotoxicity”.
